Laboratory results as given in ChEMBL document CHEMBL4706643 (J Med Chem, 2021).
Activity calls are given as the source filed them. The rule behind the calls is not given here.

Key:
[1] = Intrinsic clearance in rat liver microsomes at 1 uM preincubated for 5 mins followed by NADPH addition and measured upto 60 mins by LC-MS analysis; type: ADME, Microsome; conditions: time 65 min, read-out: CLH
[2] = Intrinsic clearance in mouse liver microsomes at 1 uM preincubated for 5 mins followed by NADPH addition and measured upto 60 mins by LC-MS analysis; type: ADME, Microsome; conditions: read-out: CLH
Procedure, shortened: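 Human or mouse liver microsomes, final 1 mg/mL in 0.05 M phosphate buffer pH 7.4; compound final 1 μM, preincubated 37 °C 5 min, started with 1 mM NADPH; sampled at 0, 5, 15, 30, 60 min, methanol quench, −20 °C 1 h, centrifuged, supernatant by LC–MS.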

[3] = Half life in C57BL/6 mouse plasma at 5 mg/kg, iv; type: ADME, organism-based
Procedure, shortened: (§1)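 Male C57BL/6 mice (n = 3), single dose IV 5 mg/kg, IP 10 mg/kg or PO 10 mg/kg in DMSO:cremophor:0.9% NaCl 5:5:90; plasma parameters reported as means.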

[4] = Tmax in C57BL/6 mouse at 10 mg/kg, ip; type: ADME, organism-based; conditions: in vivo; procedure, shortened: as §1
[5] = Tmax in C57BL/6 mouse at 10 mg/kg, po; type: ADME, organism-based; conditions: in vivo; procedure, shortened: as §1
Hepatitis B virus [6] = assay: Antiviral activity against HBV infected in primary human hepatocytes; type: functional, organism-based; conditions: Hepatocyte
HepG2 [7] = assay: Antiviral activity against HBV genotype C infected in human HepG2-NTCP cells assessed as reduction in HBeAg secretion at 2 uM cells inoculated with virus for 4 hrs at room temperature and 37 degree C for 24 hrs followed inoculum changed with PMM medium for every 2 days until day 5 post infection by ELISA; type: functional, cell-based; conditions: time 28.0 hrs
Procedure, shortened: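 HepG2-NTCP cells seeded 4–6 h, then primary maintenance medium 20–24 h; virus inoculum plus compound dilutions 4 h at room temperature, then 37 °C 24 h; medium changed every 2 days to PMM with 2% FBS until day 5 post infection. Secreted HBeAg measured by ELISA; IC50 by nonlinear regression from six or more points, three repeats.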

Hepatitis B virus [8] = assay: Antiviral activity against HBV infected in human HepG2-NTCP cells assessed as reduction in HBV viral transcription at 10 uM treated 3 days post infection by northern blot analysis; type: functional, organism-based; conditions: time 3.0 day
Procedure, shortened: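 Infected HepG2-NTCP cells given compound either with the HBV inoculum or at dpi 3–5; RNA extracted with TRIzol, run on 1.0% agarose–formaldehyde/MOPS gel. Northern blot as for Southern, probed with DIG-labelled full-length HBV genome plus DIG-labelled GAPDH probe.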

[9] = target: T1, Hepatic sodium/bile acid cotransporter (Homo sapiens, UniProt Q14973); assay: Inhibition of human NTCP-mediated [3H]-TCA uptake expressed in human HepG2 cells incubated for 2 hrs followed by substrate addition and measured for 10 mins by microbeta liquid scintillation counter analysis; type: cell-based
T1 sequence (Q14973 whole entry): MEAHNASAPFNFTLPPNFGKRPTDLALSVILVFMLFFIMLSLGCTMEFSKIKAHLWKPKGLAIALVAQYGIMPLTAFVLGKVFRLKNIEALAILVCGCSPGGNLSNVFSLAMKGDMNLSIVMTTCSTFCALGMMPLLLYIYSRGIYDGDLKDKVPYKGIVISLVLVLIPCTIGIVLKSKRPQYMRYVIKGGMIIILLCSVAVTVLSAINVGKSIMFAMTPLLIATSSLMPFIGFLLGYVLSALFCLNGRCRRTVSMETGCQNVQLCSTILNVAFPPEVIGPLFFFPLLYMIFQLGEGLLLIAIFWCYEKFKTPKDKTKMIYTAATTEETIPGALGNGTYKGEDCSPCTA
Procedure, shortened: (§2)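 HepG2 cells expressing NTCP (human, mouse, monkey or tree shrew) seeded 4–6 h, PMM 20–24 h; compound 2 h, then Na+ Ringer's buffer with 2 μM 3H-TCA, 37 °C 10 min; PBS washes, lysis in 1% Triton X-100, scintillation counting. Single-concentration lines at 2 μM.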

[10] = target: T1, Hepatic sodium/bile acid cotransporter; assay: Inhibition of Myr95F binding to human NTCP expressed in HepG2 cells assessed as decrease in cell membrane staining at 1 uM incubated for 2 hrs by fluorescence staining based analysis; conditions: hepg2, 2 h
Procedure, shortened: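 HepG2-NTCP cells stained with fluorescent Myr59F pre-S1 peptide in presence of DMSO, compound (1 μM) or Myr47 (200 nM); membrane staining intensity quantified.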

[11] = target: T1, Hepatic sodium/bile acid cotransporter; assay: Inhibition of human NTCP-mediated [3H]-TCA uptake expressed in human HepG2 cells at 2 uM incubated for 2 hrs followed by substrate addition and measured for 10 mins by microbeta liquid scintillation counter analysis; type: cell-based; conditions: hepg2, 2.167 h, time 130 min; procedure, shortened: as §2
HepG2 [12] = assay: Inhibition of tree shrew NTCP-mediated [3H]-TCA uptake expressed in human HepG2 cells at 2 uM incubated for 2 hrs followed by substrate addition and measured for 10 mins by microbeta liquid scintillation counter analysis; type: cell-based; conditions: Scandentia; procedure, shortened: as §2
[13] = target: T2, Solute carrier organic anion transporter family member 1B1 (Homo sapiens, UniProt Q9Y6L6); assay: Inhibition of OATP1B1 (unknown origin) mediated [3H]-estrone sulfate uptake expressed in human HepG2 cells; type: cell-based
T2 sequence (Q9Y6L6 whole entry): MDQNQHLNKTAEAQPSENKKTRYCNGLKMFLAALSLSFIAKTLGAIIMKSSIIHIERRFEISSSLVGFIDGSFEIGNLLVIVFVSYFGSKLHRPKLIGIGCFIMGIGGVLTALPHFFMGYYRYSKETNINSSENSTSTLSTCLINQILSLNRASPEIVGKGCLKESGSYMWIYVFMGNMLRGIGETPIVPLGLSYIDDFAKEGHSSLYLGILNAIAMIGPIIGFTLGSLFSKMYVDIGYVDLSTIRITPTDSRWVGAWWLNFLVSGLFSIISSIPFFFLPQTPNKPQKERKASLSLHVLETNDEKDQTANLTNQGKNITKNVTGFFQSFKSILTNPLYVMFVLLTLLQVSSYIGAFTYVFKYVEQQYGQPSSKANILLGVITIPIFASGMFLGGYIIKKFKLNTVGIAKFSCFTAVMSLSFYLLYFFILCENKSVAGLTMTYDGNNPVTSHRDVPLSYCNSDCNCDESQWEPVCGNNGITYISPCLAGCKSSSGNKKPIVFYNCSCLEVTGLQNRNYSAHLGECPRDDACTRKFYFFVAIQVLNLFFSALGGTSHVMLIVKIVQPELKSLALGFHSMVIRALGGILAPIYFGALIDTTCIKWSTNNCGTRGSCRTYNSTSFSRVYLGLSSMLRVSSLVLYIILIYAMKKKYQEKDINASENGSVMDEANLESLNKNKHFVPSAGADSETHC

[14] = Immunosuppressive activity in C57B/L mouse spleen T cells assessed as inhibition of anti-CD3 induced T cell proliferation incubated for 48 hrs by CFSE staining based flow cytometric analysis; type: tissue-based
Procedure, shortened: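 Spleen T cells from adult C57B/L mouse, CFSE-labelled, cultured in RPMI-1640 on anti-CD3-coated wells with compound or DMSO; stained with PE-anti-CD4 before flow cytometric proliferation analysis. Legend gives 48 h stimulation, methods 72 h; 2 μM compounds.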

HepG2 [15] = assay: Cytotoxicity against human HepG2 cells at 100 uM; type: cell-based; conditions: hepg2, 100 µM
Hepatitis delta virus = assay: Antiviral activity against HDV infected in NTCP-edited FVB mouse assessed as decrease in viral RNA levels in liver at 30 mg/kg, po administered for 8 days via gavage followed by HDV challenge at day 2 and measured at day 8 post infection by qPCR analysis; conditions: time 8.0 day

CC[C@@H]1NC(=O)[C@H]([C@@H]2O[C@@H](Sc3cccc(OCc4ccccc4)c3)C[C@H]2C)N(C)C(=O)[C@H](C(C)C)N(C)C(=O)[C@H](CC(C)C)N(C)C(=O)[C@H](CC(C)C)N(C)C(=O)[C@@H](C)NC(=O)[C@H](C)NC(=O)[C@H](CC(C)C)N(C)C(=O)[C@H](C(C)C)NC(=O)[C@H](CC(C)C)N(C)C(=O)CN(C)C1=O
microsomal CLint at 1 µM [1]: 2.2 µL/min/mg | microsomal CLint at 1 µM [2]: 4.1 µL/min/mg | half-life [3]: 6.03 h | Tmax [4]: 2 h | Tmax [5]: 1 h | IC50 (Hepatitis B virus [6]): 59 nM | Activity (HepG2 [7]): Active | Activity (Hepatitis B virus [8]): inactive | IC50 [9]: 66 nM | inhibition (INH) [10]: Active | inhibition (INH) [11]: Active | inhibition (HepG2 [12]): Active | IC50 [13]: 2270 nM | Activity [14]: Non-Toxic | Activity (HepG2 [15]): Non-Toxic | Activity (Hepatitis delta virus): Active
